Screening data as filed in PubChem BioAssay.
Only some compounds are listed: those with a hit (about 5% of all), similar ones and a draw of the others.
UPR CHOP act: apoptotic UPR (CHOP) activation | CHO-CHOP luciferase reporter, luminescence; percent of tunicamycin response over DMSO baseline | activation, % at 10 µM | 330,000 tested, 0.34% active;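 active = at 10 µM dose, activation of 40% or more, normalized to positive control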;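 also: 100% = tunicamycin at 10 µg/mL and 0% = DMSO alone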
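Test system: CHO-CHOP cells, stable luciferase reporter of PERK-eIF2a-CHOP signalling | Quantity: 500 CHO-CHOP cells per well | Buffer or medium: F12 plus 10% serum | Compound dosing: 10 µM single point, 0.5% DMSO | Schedule: 6 h compound treatment, 37 °C | Signal: Luciferase luminescence | Control set: Tunicamycin high control, DMSO low control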
Beta cell apopt: blocks beta cell apoptosis | INS-1E cytokine-induced death, ATP luminescence, 48 h; percent of positive-control rescue, neutral wells zero | 300,000 tested, 0.8% active | AID 435005 | protection from apoptosis, % (concentration not given with the values);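 active = Every replicate reaches about 75%, or at least half do and their mean reaches it too, limit read from the data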;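 also: 0% = cytokine-treated negative control wells and 100% = positive control rescue; higher means more ATP so stronger rescue from cytokine killing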
CSC inhib: cancer stem cell inhibition; inhibition, % at 7.5 µM; AID 2717; cancer stem cell-like cells viability, luminescence; 300,000 tested, 1.1% active; in the data active = inhibition above about 75%; tested in HMLE shEcad cells
T cruzi inh: T. cruzi replication inhibition | inhibition, % (concentration not given with the values) | 300,000 tested, 1.4% active | AID 1885 | T. cruzi beta-gal in NIH3T3, luminescence, 90 h;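 active = mean inhibition across valid replicates above about 55%, limit read from the data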;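 also: signal also drops with host cell toxicity which is not excluded here; 0% = plate median of DMSO wells and 100% = zero luminescence signal; higher percent means less beta-gal luminescence so fewer parasites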
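System: NIH/3T3 fibroblasts plus reporter T. cruzi. Medium: DMEM plus 2% FBS. Probe or stimulus: 5000 reporter trypomastigotes per well. Compound: single 50 nL compound addition per well in DMSO. Incubation: co-culture of at least 90 h after 3 h attachment. Detection: GalScreen β-gal luminescence, detergent lysis, 60 min. Evaluation: parasite load inhibition, %.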
Mdm2-MdmX inh: human Mdm2/MdmX binding inhibition; SaOS-2 split-luciferase Mdm2/MdmX complementation, luminescence; inhibition, % at 8 µM; 330,000 tested, 3% active; AID 485346;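 active = inhibition of at least 50% at 8 µM in the primary screen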
Target sequence (O15151 whole entry, looked up): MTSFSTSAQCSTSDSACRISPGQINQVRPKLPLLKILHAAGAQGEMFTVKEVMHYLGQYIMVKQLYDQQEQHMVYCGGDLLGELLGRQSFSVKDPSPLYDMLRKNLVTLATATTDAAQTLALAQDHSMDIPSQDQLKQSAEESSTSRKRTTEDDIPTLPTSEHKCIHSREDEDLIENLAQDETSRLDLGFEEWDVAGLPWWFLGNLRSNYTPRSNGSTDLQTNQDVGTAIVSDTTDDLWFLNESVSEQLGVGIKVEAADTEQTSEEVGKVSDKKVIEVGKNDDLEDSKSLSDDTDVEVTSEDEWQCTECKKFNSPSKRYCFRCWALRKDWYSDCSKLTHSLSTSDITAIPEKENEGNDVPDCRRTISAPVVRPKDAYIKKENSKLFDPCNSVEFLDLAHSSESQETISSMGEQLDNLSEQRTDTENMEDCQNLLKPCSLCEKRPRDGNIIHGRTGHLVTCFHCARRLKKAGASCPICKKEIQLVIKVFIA
Target sequence (Q00987 whole entry, looked up): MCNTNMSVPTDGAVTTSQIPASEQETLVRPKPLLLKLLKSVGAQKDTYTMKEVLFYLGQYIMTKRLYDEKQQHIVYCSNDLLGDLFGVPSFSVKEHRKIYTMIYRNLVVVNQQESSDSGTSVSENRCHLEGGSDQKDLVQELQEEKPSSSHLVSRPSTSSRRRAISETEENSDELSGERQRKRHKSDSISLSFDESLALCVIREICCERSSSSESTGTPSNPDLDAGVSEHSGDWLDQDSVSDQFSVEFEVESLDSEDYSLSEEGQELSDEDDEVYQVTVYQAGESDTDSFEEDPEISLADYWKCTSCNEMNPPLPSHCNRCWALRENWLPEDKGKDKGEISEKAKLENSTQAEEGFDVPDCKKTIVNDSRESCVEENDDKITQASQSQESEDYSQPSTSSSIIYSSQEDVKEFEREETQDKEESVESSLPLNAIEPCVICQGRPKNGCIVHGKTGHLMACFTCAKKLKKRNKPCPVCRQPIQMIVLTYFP
UPR XBP1 act: activators of adaptive arm of unfolded protein response (XBP1); 330,000 tested, 0.33% active; CHO-XBP1 luciferase reporter, IRE1-XBP1 UPR activation, luminescence; percent of tunicamycin response, DMSO as zero; activation, % at 20 µM;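 active = versus positive control, 20 µM dose yields 30% or more activation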;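 also: 100% = tunicamycin at 10 µg/mL and 0% = DMSO only wells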
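Assay system: IRE1-XBP1 luciferase reporter CHO line. Input: 1000 cells/well. Buffer or medium: F12 with 10% serum. Doses: 20 µM, 1% DMSO. Times: overnight seeding at 37 °C, 6 h compound treatment at 37 °C. Technique: Steady-Glo luciferase glow luminescence, 10 min after reagent addition.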
Mdm2 MdmX conf: confirmation of human Mdm2/MdmX interaction inhibitors; shares compounds with Mdm2-MdmX inh; Mdm2-MdmX binding, luminescent assay; inhibition, % at 8 µM; 10,000 tested, 55% active; AID 489028; in the data active = inhibition above about 40%
Full FLuc ctr: full-length luciferase inhibition in Mdm2/MdmX counter-screen. shares compounds with Mdm2-MdmX inh. SaOS-2 full-length luciferase counterscreen, luminescence. inhibition, % at 8 µM. 6,200 tested, 77% active. AID 504607;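 active = mean inhibition at 8 µM reaching about 37%, which flags the compound as non-specific, limit read from the data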;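 also: p53-null SaOS-2 cells with luciferase driven by a doxycycline-inducible promoter; compound on cells about two nights before reading with doxycycline added after day one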
* = called active by the depositor; . = no result given; ! = not confirmed by another sample.

SMILES	UPR CHOP act	Beta cell apopt	CSC inhib	T cruzi inh	Mdm2-MdmX inh	UPR XBP1 act	Mdm2 MdmX conf	Full FLuc ctr
CCCc1sc(N/N=C/c2ccccn2)nc1-c1ccc(Br)cc1	17.8	110.6*	126.0*	65.5*	74.8*	8.4	24.2	.
O=C1CC(c2ccc(Cl)c([N+](=O)[O-])c2)c2ccc3ccccc3c2N1 (stereo not drawn)	2.6	18.1	0.3	46.0	36.1	-1.5	.	.
CCC(=O)NNc1nc2c(C)cc(C)cc2s1	-1.4	1.2	-2.1	-16.5	7.3	-1.4	.	.
COc1ccc(NC(=O)CN(C)C(=O)/C=C/c2cn(-c3ccccc3)nc2-c2ccc(F)cc2)cc1	2.8	-0.9	7.9	16.6	24.2	-1.5	.	.
CCCn1cnc2c1c(=O)n(CCCCC(C)=O)c(=O)n2C	-0.7	-1.1	-12.4	-5.1	6.4	3.4	.	.
C(=N\Nc1nc2ccccc2[nH]1)/c1cccc2nccnc12	8.2	71.6	26.7	12.6	73.8*	14.9	64.9*	31.8
COc1nc(Nc2nc3ccccc3c(=O)[nH]2)nc2ccc(C)cc12	-4.9	97.1*	125.5*	58.3*	65.5*	7.1	42.8*	75.8*
CC(C)(C)c1cc(NC(=O)CCl)n(-c2ccccc2)n1	17.4	-15.2	15.5	35.9	78.7*	-3.2	58.0*	24.1
COc1ccccc1-n1c(-c2ccccc2)c[n+]2c1CCc1ccccc1-2	-1.8	101.5*	21.7	76.3*!	61.0*	-5.5	47.9*!	52.1*!
COc1ccccc1C1c2ccc3ccccc3c2Oc2ncn(CCN(C)C)c(=N)c21 (stereo not drawn)	2.2	44.7	84.7*	18.0	100.3*	2.5	85.1*	37.8*
NS(=O)(=O)c1ccc(N2N=C(c3ccc(Br)cc3)CC2c2ccc(F)cc2)cc1 (stereo not drawn)	-1.0	-1.0	124.7*	52.6	72.3*	4.7	39.4	75.2*
CCSc1ccc(C(=O)Nc2ccc(Br)cn2)cc1[N+](=O)[O-]	-0.2	7.6	0.6	26.5	16.5	-0.6	.	.
Cn1c(=O)n(CC(=O)NCC2CCCO2)c(=O)c2c3c(sc21)CCCC3 (stereo not drawn)	1.4	-6.4	2.5	-2.9	24.4	-0.5	.	.
COc1ccc(/C=N/Nc2nc(Nc3ccccc3)nc(N3CCCC3)n2)cc1[N+](=O)[O-]	39.3	.	37.3	28.5	97.4*	13.3	92.5*	60.8*
CC(=O)O[C@H]1C[C@@]2(O)[C@@H](OC(=O)c3ccccc3)C3[C@@](C)([C@@H](O)C[C@H]4OC[C@@]34OC(C)=O)[C@@H](O)[C@H](OC(C)=O)C(=C1C)C2(C)C (stereo partly drawn)	0.1	.	-5.0	2.7	13.9	-3.4	.	.
CCOC(=O)C1=C(C)NC(=S)NC1c1cc(C)sc1C (stereo not drawn)	-0.2	-6.5	.	-4.2	25.9	-0.3	.	.
NS(=O)(=O)c1ccc(N2N=C(c3ccccc3)CC2c2ccccc2Br)cc1 (stereo not drawn)	2.5	.	.	.	52.0*	2.6	17.2	.
CCN(CC)S(=O)(=O)c1ccc(Cl)c(NC(=S)NC(=O)C2CCCC2)c1	2.7	15.2	8.1	.	50.3*	4.7	15.2	.
CN(Cc1ccccc1)C(=O)COC(=O)c1cc2ccccc2oc1=O	-0.3	-5.5	-15.7	.	11.9	-1.1	.	.
C/C(=N\NC(=O)c1nnn(-c2nonc2N)c1CN(C)c1ccccc1)c1ccc(O)cc1	0.2	-7.1	10.1	-8.1	27.9	-2.4	.	.
CN1CCN(C2Cc3cc(Cl)ccc3Sc3cc(F)ccc32)CC1 (stereo not drawn)	1.6	.	100.9*	45.7	53.9*	4.4	23.9	.
Cc1ccc2nc(N/N=C\c3ccc([N+](=O)[O-])o3)nc(-c3ccccc3)c2c1	8.2	.	52.9	79.9*	66.8*	3.6	30.0	.
